Results: ChEMBL document CHEMBL1145082 (J Med Chem, 2003)

How the values were obtained:
[1] = Inhibitory activity against Protein kinase A was determined
[2] = biological target: Tyrosine-protein kinase Lyn (Homo sapiens) (UniProt P07948); experiment: Inhibition of Protein tyrosine kinase Lyn at 10 uM; parameters: scale not given: the % may be the effect or the level left
Procedure, shortened: (§1)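 Outsourced selectivity panel. Each kinase phosphorylated its own peptide or protein substrate in the presence of 10 µM compound and 10 µM ATP, within the linear time range. Activity given as mean percent of control incubations from duplicate determinations.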

[3] = biological target: Platelet-derived growth factor receptor alpha (Homo sapiens) (UniProt P16234); experiment: Inhibition of Platelet-derived growth factor receptor alpha at 10 uM; parameters: scale not given: the % may be the effect or the level left; procedure, shortened: as §1
[4] = Increased glycogen synthase activity in HEK293 cells; assay type: functional, cell-based; conditions: Homo sapiens
Procedure, shortened: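 HEK293 cells starved of serum and glucose for 3 h, then exposed to compound or vehicle for 90 min at 37 °C. Cells lysed by three freeze–thaw cycles and lysates clarified. GS activity read as 14C-UDP-glucose incorporation into glycogen, with and without glucose 6-phosphate. EC50 from 6–10 concentrations; ≥3 experiments in duplicate; mean ± SEM.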

[5] = biological target: Cyclin-dependent kinase 2 (Homo sapiens, UniProt P24941); experiment: Inhibition of Cyclin-dependent kinase 2 (CDK2)
Procedure, shortened: (§2)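 Reaction started with 30–150 ng kinase, run 1 h at 30 °C. Peptides captured on streptavidin plates and counted. IC50 from 6–10 concentrations; ≥3 experiments in duplicate; ± SEM.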

[6] = biological target: Inhibitor of nuclear factor kappa-B kinase subunit alpha (Homo sapiens) (UniProt O15111); experiment: Inhibition of I kappa-B kinase alpha (IKK) at 10 uM; parameters: scale not given: the % may be the effect or the level left; procedure, shortened: as §1
[7] = biological target: RAF proto-oncogene serine/threonine-protein kinase (Homo sapiens) (UniProt P04049); experiment: Inhibition of human RAF proto-oncogene serine/threonine-protein kinase (c-RAF) at 10 uM; parameters: scale not given: the % may be the effect or the level left; procedure, shortened: as §1
[8] = biological target: Dual specificity mitogen-activated protein kinase kinase 4 (Mus musculus) (UniProt P47809); experiment: Inhibition of mouse Mitogen activated protein kinase kinase 4 at 10 uM; parameters: scale not given: the % may be the effect or the level left
Procedure, shortened: (§3)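 Upstate kinase selectivity panel: each kinase phosphorylated its peptide or protein substrate with 10 µM compound present and 10 µM ATP. Reactions were linear with time. Activity is reported as the mean percentage of control incubations, from duplicate determinations.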

[9] = biological target: Tyrosine-protein kinase Blk (Homo sapiens) (UniProt P51451); experiment: Inhibition of Blk (B lymphocyte kinase) at 10 uM; parameters: scale not given: the % may be the effect or the level left; procedure, shortened: as §1
[10] = biological target: Inhibitor of nuclear factor kappa-B kinase subunit beta (Homo sapiens) (UniProt O14920); experiment: Inhibition of I-kappa-B-kinase beta at 10 uM; parameters: scale not given: the % may be the effect or the level left; procedure, shortened: as §1
Saccharomyces cerevisiae = experiment: Inhibition of yeast Casein kinase I at 10 uM; parameters: scale not given: the % may be the effect or the level left; procedure, shortened: as §3
[11] = biological target: MAP kinase-activated protein kinase 2 (Homo sapiens) (UniProt P49137); experiment: Inhibition of human MAP kinase-activated protein kinase 2 at 10 uM; parameters: scale not given: the % may be the effect or the level left; procedure, shortened: as §1
[12] = biological target: T1, Protein kinase C theta type (Homo sapiens, UniProt Q04759); experiment: Inhibition of Protein kinase C theta at 10 uM; parameters: scale not given: the % may be the effect or the level left; procedure, shortened: as §1
[13] = biological target: Cyclin-dependent kinase 1 (Homo sapiens, UniProt P06493); experiment: Inhibition of Cyclin-dependent kinase 1; procedure, shortened: as §2
[14] = biological target: Protein kinase C gamma type (Homo sapiens, UniProt P05129); experiment: Inhibition of human Protein kinase C gamma at 10 uM; parameters: scale not given: the % may be the effect or the level left; procedure, shortened: as §1
[15] = biological target: Dual specificity mitogen-activated protein kinase kinase 7 (Homo sapiens) (UniProt O14733); experiment: Inhibition of human Mitogen activated protein kinase kinase 7 beta at 10 uM; parameters: scale not given: the % may be the effect or the level left; procedure, shortened: as §1
[16] = Inhibition of Casein Kinase I; parameters: species or system Rattus norvegicus; procedure, shortened: as §2
[17] = biological target: 3-phosphoinositide-dependent protein kinase 1 (Homo sapiens) (UniProt O15530); experiment: Inhibition of human 3-phosphoinositide-dependent protein kinase 1 at 10 uM; parameters: scale not given: the % may be the effect or the level left; procedure, shortened: as §1
[18] = biological target: Proto-oncogene tyrosine-protein kinase Src (Homo sapiens) (UniProt P12931); experiment: Inhibition of human Src tyrosine kinase at 10 uM; parameters: scale not given: the % may be the effect or the level left; procedure, shortened: as §3
[19] = biological target: Dual specificity mitogen-activated protein kinase kinase 6 (Homo sapiens) (UniProt P52564); experiment: Inhibition of human Mitogen activated protein kinase kinase 6 at 10 uM; parameters: scale not given: the % may be the effect or the level left; procedure, shortened: as §1
[20] = biological target: Serine/threonine-protein kinase Chk1 (Homo sapiens) (UniProt O14757); experiment: Inhibition of human Serine/threonine-protein kinase Chk1 at 10 uM; parameters: scale not given: the % may be the effect or the level left; procedure, shortened: as §3
[21] = biological target: Tyrosine-protein kinase Lck (Homo sapiens) (UniProt P06239); experiment: Inhibition of human p56 Lck tyrosine kinase at 10 uM; parameters: scale not given: the % may be the effect or the level left; procedure, shortened: as §3
[22] = biological target: Mitogen-activated protein kinase 9 (Homo sapiens) (UniProt P45984); experiment: Inhibition of human c-Jun N-terminal kinase 2-alpha 2 at 10 uM; parameters: scale not given: the % may be the effect or the level left; procedure, shortened: as §3
[23] = biological target: Tyrosine-protein kinase CSK (Homo sapiens) (UniProt P41240); experiment: Inhibition of Csk tyrosine kinase at 10 uM; parameters: scale not given: the % may be the effect or the level left; procedure, shortened: as §1
[24] = biological target: CDK6/cyclin D3 (Homo sapiens) (UniProt P30281+Q00534); experiment: Inhibition of Cyclin-dependent kinase 6-cyclin D3 at 10 uM; assay type: protein-complex assay; parameters: scale not given: the % may be the effect or the level left; procedure, shortened: as §1
[25] = biological target: Insulin-like growth factor 1 receptor (Homo sapiens) (UniProt P08069); experiment: Inhibition of Type 1 insulin like growth factor receptor at 10 uM; parameters: scale not given: the % may be the effect or the level left; procedure, shortened: as §1
[26] = biological target: MAP kinase-activated protein kinase 5 (Homo sapiens) (UniProt Q8IW41); experiment: Inhibition of human Protein kinase PRAK at 10 uM; parameters: scale not given: the % may be the effect or the level left; procedure, shortened: as §1
[27] = Inhibition of Vascular endothelial growth factor receptor 2; parameters: species or system Homo sapiens; procedure, shortened: as §2
[28] = biological target: CDK3/cyclin E (Homo sapiens) (UniProt P24864+O96020+Q00526); experiment: Inhibition of cyclin-dependent kinase 3-cyclin E at 10 uM; assay type: protein-complex assay; parameters: scale not given: the % may be the effect or the level left; procedure, shortened: as §1
[29] = biological target: Ribosomal protein S6 kinase alpha-5 (Homo sapiens) (UniProt O75582); experiment: Inhibition of human MSK-1 kinase at 10 uM; parameters: scale not given: the % may be the effect or the level left; procedure, shortened: as §1
[30] = biological target: RAC-beta serine/threonine-protein kinase (Homo sapiens) (UniProt P31751); experiment: Inhibition of Protein kinase B beta at 10 uM; parameters: scale not given: the % may be the effect or the level left; procedure, shortened: as §1
[31] = biological target: T1, Protein kinase C theta type; experiment: Inhibition of Protein kinase C theta
Procedure, shortened: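 Recombinant human PKCθ (5–10 mU) with histone H1 (0.1 mg/mL) and 33P-ATP, total ATP 10 µM, in 8 mM MOPS pH 7.0, 0.2 mM EDTA, 10 mM Mg acetate. Run 40 min at room temperature, stopped with phosphoric acid, then P30 filter counting. IC50 from 6–10 concentrations; ≥3 experiments in duplicate; ± SEM.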

[32] = biological target: Calcium/calmodulin-dependent protein kinase type IV (Homo sapiens) (UniProt Q16566); experiment: Inhibition of Calcium/calmodulin-dependent protein kinase type IV at 10 uM; parameters: scale not given: the % may be the effect or the level left; procedure, shortened: as §1
[33] = biological target: Casein kinase II (Homo sapiens) (UniProt P67870+P68400+P19784); experiment: Inhibition of human Casein kinase II at 10 uM; assay type: protein-complex assay; parameters: scale not given: the % may be the effect or the level left; procedure, shortened: as §1
[34] = biological target: Glycogen synthase kinase-3 beta (Homo sapiens) (UniProt P49841); experiment: Inhibition of human glycogen synthase kinase-3beta (GSK3-beta) at 10 uM; parameters: scale not given: the % may be the effect or the level left; procedure, shortened: as §3
[35] = biological target: Cyclin-dependent kinase 7/ cyclin H (Homo sapiens) (UniProt P51946+P50613); experiment: Inhibition of cyclin-dependent kinase 7-cyclin H at 10 uM; assay type: protein-complex assay; parameters: scale not given: the % may be the effect or the level left; procedure, shortened: as §1
[36] = biological target: Protein kinase C beta type (Homo sapiens, UniProt P05771); experiment: Inhibition of human Protein kinase C beta 2 at 10 uM; parameters: scale not given: the % may be the effect or the level left; procedure, shortened: as §1
[37] = biological target: Cyclin-dependent kinase 5/CDK5 activator 1 (Homo sapiens) (UniProt Q00535+Q15078); experiment: Inhibition of Cyclin-dependent kinase 5-p35nck5a at 10 uM; assay type: protein-complex assay; parameters: scale not given: the % may be the effect or the level left; procedure, shortened: as §1

Chain of Glycogen synthase kinase-3 beta (Homo sapiens) (P49841 whole entry, looked up): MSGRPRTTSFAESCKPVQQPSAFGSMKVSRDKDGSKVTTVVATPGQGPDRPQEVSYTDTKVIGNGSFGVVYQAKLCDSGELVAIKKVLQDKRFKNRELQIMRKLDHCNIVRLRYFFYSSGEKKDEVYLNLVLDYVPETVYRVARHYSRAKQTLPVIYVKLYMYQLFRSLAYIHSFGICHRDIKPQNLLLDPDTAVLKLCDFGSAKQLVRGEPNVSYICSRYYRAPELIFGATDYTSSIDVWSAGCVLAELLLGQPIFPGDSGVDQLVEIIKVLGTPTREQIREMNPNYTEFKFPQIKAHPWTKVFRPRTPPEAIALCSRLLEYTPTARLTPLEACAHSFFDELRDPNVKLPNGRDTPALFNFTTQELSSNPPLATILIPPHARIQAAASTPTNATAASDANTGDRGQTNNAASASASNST
Chain of Inhibitor of nuclear factor kappa-B kinase subunit beta (Homo sapiens) (O14920 whole entry): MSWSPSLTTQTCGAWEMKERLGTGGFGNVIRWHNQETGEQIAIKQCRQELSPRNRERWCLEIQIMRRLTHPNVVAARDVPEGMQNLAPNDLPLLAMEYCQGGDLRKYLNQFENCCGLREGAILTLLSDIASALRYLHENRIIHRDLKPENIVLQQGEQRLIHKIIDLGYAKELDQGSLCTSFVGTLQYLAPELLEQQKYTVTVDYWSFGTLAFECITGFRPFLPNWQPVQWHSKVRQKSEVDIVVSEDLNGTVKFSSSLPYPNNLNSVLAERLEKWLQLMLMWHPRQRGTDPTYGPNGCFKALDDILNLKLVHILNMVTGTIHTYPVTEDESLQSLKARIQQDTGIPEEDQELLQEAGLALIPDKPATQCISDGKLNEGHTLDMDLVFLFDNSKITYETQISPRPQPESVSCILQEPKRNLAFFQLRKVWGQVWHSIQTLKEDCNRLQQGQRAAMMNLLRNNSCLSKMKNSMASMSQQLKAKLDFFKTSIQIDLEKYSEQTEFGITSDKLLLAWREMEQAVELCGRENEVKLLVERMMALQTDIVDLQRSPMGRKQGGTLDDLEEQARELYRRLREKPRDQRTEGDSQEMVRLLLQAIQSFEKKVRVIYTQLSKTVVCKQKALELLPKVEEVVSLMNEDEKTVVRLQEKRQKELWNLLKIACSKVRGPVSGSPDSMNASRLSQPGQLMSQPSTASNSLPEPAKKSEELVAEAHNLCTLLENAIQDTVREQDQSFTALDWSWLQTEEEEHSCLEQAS
Chain of CDK3/cyclin E (Homo sapiens) (O96020 whole entry, looked up): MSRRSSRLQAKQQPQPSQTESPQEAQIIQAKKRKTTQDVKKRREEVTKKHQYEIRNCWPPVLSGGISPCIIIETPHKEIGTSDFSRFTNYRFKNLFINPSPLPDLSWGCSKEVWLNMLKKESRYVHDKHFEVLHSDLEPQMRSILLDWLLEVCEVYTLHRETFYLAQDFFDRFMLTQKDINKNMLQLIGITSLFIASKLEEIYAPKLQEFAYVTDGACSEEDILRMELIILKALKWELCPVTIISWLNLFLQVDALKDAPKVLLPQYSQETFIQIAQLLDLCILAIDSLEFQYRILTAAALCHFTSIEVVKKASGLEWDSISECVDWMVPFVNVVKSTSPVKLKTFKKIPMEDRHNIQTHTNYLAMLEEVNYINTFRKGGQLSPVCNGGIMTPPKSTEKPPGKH
Chain of CDK3/cyclin E (Homo sapiens) (P24864 whole entry, looked up): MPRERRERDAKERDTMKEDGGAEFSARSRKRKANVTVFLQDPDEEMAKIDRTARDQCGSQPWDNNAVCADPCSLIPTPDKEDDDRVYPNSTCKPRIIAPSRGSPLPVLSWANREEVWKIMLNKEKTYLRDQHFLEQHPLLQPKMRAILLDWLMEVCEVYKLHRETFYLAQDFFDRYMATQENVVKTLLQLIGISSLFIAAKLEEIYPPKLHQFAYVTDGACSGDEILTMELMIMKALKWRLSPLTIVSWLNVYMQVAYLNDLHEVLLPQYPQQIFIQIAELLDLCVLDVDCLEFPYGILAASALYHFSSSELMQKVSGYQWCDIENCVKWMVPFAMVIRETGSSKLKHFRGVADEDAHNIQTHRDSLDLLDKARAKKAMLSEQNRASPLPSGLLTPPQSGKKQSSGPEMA
Chain of CDK3/cyclin E (Homo sapiens) (Q00526 whole entry, looked up): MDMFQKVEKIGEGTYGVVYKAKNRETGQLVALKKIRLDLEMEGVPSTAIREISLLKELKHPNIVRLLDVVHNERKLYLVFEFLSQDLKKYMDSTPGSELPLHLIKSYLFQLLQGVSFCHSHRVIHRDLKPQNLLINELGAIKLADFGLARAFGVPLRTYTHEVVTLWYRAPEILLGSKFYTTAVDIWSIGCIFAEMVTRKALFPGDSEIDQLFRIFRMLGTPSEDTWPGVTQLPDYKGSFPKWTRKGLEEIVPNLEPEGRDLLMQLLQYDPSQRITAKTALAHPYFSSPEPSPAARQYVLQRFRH
Chain of MAP kinase-activated protein kinase 2 (Homo sapiens) (P49137 whole entry, looked up): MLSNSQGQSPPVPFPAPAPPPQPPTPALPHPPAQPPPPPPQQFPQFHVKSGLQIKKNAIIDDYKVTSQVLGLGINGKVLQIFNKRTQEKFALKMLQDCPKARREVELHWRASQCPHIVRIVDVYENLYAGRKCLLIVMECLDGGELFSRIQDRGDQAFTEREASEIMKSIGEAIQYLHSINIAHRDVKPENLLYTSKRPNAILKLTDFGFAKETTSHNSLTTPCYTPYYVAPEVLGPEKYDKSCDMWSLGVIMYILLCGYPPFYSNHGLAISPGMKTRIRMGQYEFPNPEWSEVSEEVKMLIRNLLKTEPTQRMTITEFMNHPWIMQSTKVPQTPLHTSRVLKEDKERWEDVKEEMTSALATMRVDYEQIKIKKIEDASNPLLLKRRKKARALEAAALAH
Chain of Tyrosine-protein kinase Blk (Homo sapiens) (P51451 2-505 limits assumed): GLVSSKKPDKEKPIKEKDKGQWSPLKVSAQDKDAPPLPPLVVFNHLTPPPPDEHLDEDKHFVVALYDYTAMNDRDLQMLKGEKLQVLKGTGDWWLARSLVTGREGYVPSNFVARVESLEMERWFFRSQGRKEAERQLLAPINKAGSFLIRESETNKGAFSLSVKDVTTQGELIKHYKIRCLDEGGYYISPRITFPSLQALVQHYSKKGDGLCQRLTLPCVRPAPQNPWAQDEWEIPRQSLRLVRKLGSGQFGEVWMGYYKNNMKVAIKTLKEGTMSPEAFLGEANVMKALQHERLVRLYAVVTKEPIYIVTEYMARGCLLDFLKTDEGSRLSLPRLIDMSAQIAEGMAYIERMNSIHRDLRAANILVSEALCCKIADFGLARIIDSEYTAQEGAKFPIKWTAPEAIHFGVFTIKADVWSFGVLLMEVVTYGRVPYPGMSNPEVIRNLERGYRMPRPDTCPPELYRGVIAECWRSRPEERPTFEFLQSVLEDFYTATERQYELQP
Chain of Insulin-like growth factor 1 receptor (Homo sapiens) (P08069 31-736 limits assumed): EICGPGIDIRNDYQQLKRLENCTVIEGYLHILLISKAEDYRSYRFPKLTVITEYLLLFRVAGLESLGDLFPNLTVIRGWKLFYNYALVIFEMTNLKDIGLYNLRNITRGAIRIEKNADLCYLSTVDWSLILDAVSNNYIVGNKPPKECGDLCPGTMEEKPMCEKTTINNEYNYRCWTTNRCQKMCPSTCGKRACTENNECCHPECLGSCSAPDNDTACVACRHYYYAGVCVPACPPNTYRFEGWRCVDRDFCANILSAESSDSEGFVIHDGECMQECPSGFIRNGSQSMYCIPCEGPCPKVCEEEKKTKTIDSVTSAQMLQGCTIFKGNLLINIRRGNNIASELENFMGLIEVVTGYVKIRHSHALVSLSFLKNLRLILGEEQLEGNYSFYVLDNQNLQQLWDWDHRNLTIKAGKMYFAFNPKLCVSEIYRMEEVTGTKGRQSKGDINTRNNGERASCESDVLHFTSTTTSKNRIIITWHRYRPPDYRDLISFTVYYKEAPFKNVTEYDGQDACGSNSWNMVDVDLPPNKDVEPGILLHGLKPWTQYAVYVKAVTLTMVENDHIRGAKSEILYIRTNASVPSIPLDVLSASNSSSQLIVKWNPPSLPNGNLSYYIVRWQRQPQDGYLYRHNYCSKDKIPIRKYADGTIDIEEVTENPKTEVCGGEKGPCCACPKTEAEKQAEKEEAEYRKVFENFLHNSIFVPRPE
Chain of Insulin-like growth factor 1 receptor (Homo sapiens) (P08069 741-1367 limits assumed): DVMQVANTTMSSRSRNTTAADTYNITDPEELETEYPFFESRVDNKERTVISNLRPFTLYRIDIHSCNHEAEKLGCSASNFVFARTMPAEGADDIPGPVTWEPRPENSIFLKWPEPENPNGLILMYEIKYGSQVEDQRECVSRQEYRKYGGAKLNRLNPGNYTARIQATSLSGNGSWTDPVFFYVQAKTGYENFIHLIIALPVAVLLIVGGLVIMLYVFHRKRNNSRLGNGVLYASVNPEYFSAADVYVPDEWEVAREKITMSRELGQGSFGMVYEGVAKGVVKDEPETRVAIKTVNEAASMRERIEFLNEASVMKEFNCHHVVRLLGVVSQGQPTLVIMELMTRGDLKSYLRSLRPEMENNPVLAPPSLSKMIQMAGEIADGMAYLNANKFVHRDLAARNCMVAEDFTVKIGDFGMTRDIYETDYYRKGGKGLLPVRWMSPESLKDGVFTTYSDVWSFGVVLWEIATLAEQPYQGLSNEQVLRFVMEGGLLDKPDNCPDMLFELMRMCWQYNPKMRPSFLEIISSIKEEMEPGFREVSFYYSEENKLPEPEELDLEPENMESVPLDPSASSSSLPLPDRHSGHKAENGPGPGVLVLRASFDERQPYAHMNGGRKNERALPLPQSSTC
Chain of Dual specificity mitogen-activated protein kinase kinase 4 (Mus musculus) (P47809 whole entry): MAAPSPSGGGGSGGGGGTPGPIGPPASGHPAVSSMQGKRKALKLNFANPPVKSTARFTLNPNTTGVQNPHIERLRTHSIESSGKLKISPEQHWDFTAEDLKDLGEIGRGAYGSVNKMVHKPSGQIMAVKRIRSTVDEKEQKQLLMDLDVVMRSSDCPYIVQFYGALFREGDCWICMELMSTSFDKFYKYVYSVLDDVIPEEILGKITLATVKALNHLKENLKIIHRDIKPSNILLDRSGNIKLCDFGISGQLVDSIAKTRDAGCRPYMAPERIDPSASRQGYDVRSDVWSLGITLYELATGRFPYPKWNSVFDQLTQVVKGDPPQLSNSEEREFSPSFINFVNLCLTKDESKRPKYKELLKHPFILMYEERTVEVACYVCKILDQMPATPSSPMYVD

IC50 [1] [µM]	Activity [2] [%]	Activity [3] [%]	EC50 [4] [µM]	IC50 [5] [µM]	Activity [6] [%]	Activity [7] [%]	Activity [8] [%]	Activity [9] [%]	Activity [10] [%]	Activity (Saccharomyces cerevisiae) [%]	Activity [11] [%]	Activity [12] [%]	IC50 [13] [µM]	Activity [14] [%]	Activity [15] [%]	IC50 [16] [µM]	Activity [17] [%]	Activity [18] [%]	Activity [19] [%]	SMILES	further results
> 10	92	112	0.39	> 10	98	97	107	96	101	89	85	88	> 10	96	132	> 10	94	89	85	O=C1NC(=O)C2=C1c1cn(c3ncccc13)CCOCCOCCOCCOCCn1cc2c2cccnc21	Activity [20]: 102%; Activity [21]: 174%; Activity [22]: 97%; Activity [23]: 103%; Activity [24]: 97%; Activity [25]: 97%; Activity [26]: 102%; IC50 [27]: > 10 µM; Activity [28]: 97%; Activity [29]: 89%; Activity [30]: 97%; IC50 [31]: > 10 µM; Activity [32]: 88%; Activity [33]: 102%; Activity [34]: 0%; Activity [35]: 86%; Activity [36]: 69%; Activity [37]: 105%
> 10	99	130	0.06	> 10	100	91	110	90	97	84	97	71	> 10	77	129	> 10	90	90	87	O=C1NC(=O)C2=C1c1cn(c3ncccc13)CCOCCOCCOCCn1cc2c2cccnc21	Activity [20]: 101%; Activity [21]: 194%; Activity [22]: 76%; Activity [23]: 84%; Activity [24]: 97%; Activity [25]: 107%; Activity [26]: 88%; IC50 [27]: > 10 µM; Activity [28]: 72%; Activity [29]: 61%; Activity [30]: 93%; IC50 [31]: > 10 µM; Activity [32]: 84%; Activity [33]: 105%; Activity [34]: 0%; Activity [35]: 85%; Activity [36]: 15%; Activity [37]: 82%
